Results on 33 compounds are retold here after article PMC11365375 (Acta Pharmaceutica Sinica. B, 2024).

SMILES strings stand for the structures.

One assay concerns H460^R231Q cells. Nature of the assay: Cell proliferation assay. Format: cell-based, human. Particulars: for IC50: Homo sapiens, 72 h, read-out: H460^R231Q (IC50, μmol/L). Summed up: (§1)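 Human NCI-H460 NSCLC cells engineered to express wild-type or R231Q DOT1L (aa 1–416) were grown in RPMI 1640 with 10% FBS. Cells were seeded in 96-well plates and exposed to a range of test compound concentrations for 72 h at 37 °C, 5% CO₂. Growth was read by CCK-8 on a plate reader, and IC50 values were derived from the dose–response.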

The subject of another assay is H460^WT cells. Nature of the assay: Cell proliferation assay. As to conditions: Homo sapiens, 72 h, read-out: H460^WT (IC50, μmol/L). Format: cell-based. In short, it runs like this: as §1

With `CN(C[C@H]1O[C@@H](n2cnc3c(N)ncnc32)[C@H](O)[C@@H]1O)C1CC2CN(C(=O)Nc3ccc(C(C)(C)C)cc3)CC2C1` (stereo partly shown) [Compound 1], the IC50 in the assay on H460^R231Q cells is 77.6 ± 3.18 µmol/L; with H460^WT cells, > 100 µmol/L.

Turning to `CC(C)N(C[C@H]1O[C@@H](n2cnc3c(N)ncnc32)[C@H](O)[C@@H]1O)C1CC2CN(C(=O)Nc3ccc(C(C)(C)C)cc3)CC2C1` (stereo partly shown) [Compound 2], the IC50 was 40.1 ± 3.73 µmol/L in the assay with H460^R231Q cells and > 100 µmol/L with H460^WT cells.

In the case of `CC(C)N(C[C@H]1O[C@@H](n2cnc3c(N)ncnc32)[C@H](O)[C@@H]1O)C1CC2CN(C(=O)Nc3ccc(Br)cc3)CC2C1` (stereo partly shown) [Compound 3], the results for the IC50 with H460^R231Q cells and in the assay on H460^WT cells were 48.8 ± 2.76 µmol/L and > 100 µmol/L, respectively.

Take `COc1ccc(NC(=O)N2CC3CC(N(C[C@H]4O[C@@H](n5cnc6c(N)ncnc65)[C@H](O)[C@@H]4O)C(C)C)CC3C2)cc1` (stereo partly shown) [Compound 4]: the results for the IC50 in the assay with H460^R231Q cells and in the assay on H460^WT cells were 60 ± 5.84 µmol/L and > 100 µmol/L, respectively.

As for `COc1ccc(CN2CC3CC(N(C[C@H]4O[C@@H](n5cnc6c(N)ncnc65)[C@H](O)[C@@H]4O)C(C)C)CC3C2)cc1Br` (stereo partly shown) [Compound 8], the IC50 in the assay on H460^R231Q cells was 85.8 ± 6.87 µmol/L; with H460^WT cells, > 100 µmol/L.

`COc1cc(CN2CC3CC(N(C[C@H]4O[C@@H](n5cnc6c(N)ncnc65)[C@H](O)[C@@H]4O)C(C)C)CC3C2)cc(OC)c1OC` (stereo partly shown) [Compound 10]: the results for the IC50 with H460^R231Q cells and in the assay with H460^WT cells were 95.9 ± 4.26 µmol/L and > 100 µmol/L, respectively.

For `CC(C)N(CCC1CC2CN(C(=O)Nc3ccc(C(C)(C)C)cc3)CC2C1)C[C@H]1O[C@@H](n2cnc3c(N)ncnc32)[C@H](O)[C@@H]1O` (stereo partly shown) [Compound 12], in the assay on H460^R231Q cells, the IC50 is > 100 µmol/L.

In the case of `CC(C)N(CCC1CC2CN(C(=O)Nc3ccc(Br)cc3)CC2C1)C[C@H]1O[C@@H](n2cnc3c(N)ncnc32)[C@H](O)[C@@H]1O` (stereo partly shown) [Compound 13], the IC50 with H460^R231Q cells is 87.2 ± 7.63 µmol/L.

For the compound `CC(C)N(CCC1CC2CN(C(=O)Nc3ccc(NC(=O)C(C)(C)C)cc3)CC2C1)C[C@H]1O[C@@H](n2cnc3c(N)ncnc32)[C@H](O)[C@@H]1O` (stereo partly shown) [Compound 14], in the assay with H460^R231Q cells, the IC50 was > 100 µmol/L.

As to `CC(C)N(CCC1CC2CN(Cc3ccc(C#N)cc3)CC2C1)C[C@H]1O[C@@H](n2cnc3c(N)ncnc32)[C@H](O)[C@@H]1O` (stereo partly shown) [Compound 16], in the assay with H460^R231Q cells, the IC50 stood at 96.6 ± 5.07 µmol/L.

As to `CC(C)N(CCC1CC2CN(Cc3ccc(F)c(F)c3)CC2C1)C[C@H]1O[C@@H](n2cnc3c(N)ncnc32)[C@H](O)[C@@H]1O` (stereo partly shown) [Compound 17], the IC50 with H460^R231Q cells turned out to be 82 ± 3.25 µmol/L.

Regarding `COC(=O)CN(C[C@H]1O[C@@H](n2cnc3c(N)ncnc32)[C@H](O)[C@@H]1O)C1CC2CN(C(=O)Nc3ccc(NC(=O)C(C)(C)C)cc3)CC2C1` (stereo partly shown) [Compound 19], in the assay with H460^R231Q cells, the IC50 was > 100 µmol/L.

As for `CC(C)(C)C(=O)Nc1ccc(NC(=O)N2CC3CC(N(CC(=O)NC4CC4)C[C@H]4O[C@@H](n5cnc6c(N)ncnc65)[C@H](O)[C@@H]4O)CC3C2)cc1` (stereo partly shown) [Compound 20], in the assay with H460^R231Q cells, the IC50 is 52.7 ± 2.99 µmol/L.

Turning to `CN(C)C(=O)CN(C[C@H]1O[C@@H](n2cnc3c(N)ncnc32)[C@H](O)[C@@H]1O)C1CC2CN(C(=O)Nc3ccc(NC(=O)C(C)(C)C)cc3)CC2C1` (stereo partly shown) [Compound 21], the IC50 in the assay on H460^R231Q cells came out at 72.5 ± 4.5 µmol/L.

With `CC(C)(C)C(=O)Nc1ccc(NC(=O)N2CC3CC(N(CC(=O)N4CCSCC4)C[C@H]4O[C@@H](n5cnc6c(N)ncnc65)[C@H](O)[C@@H]4O)CC3C2)cc1` (stereo partly shown) [Compound 22], the IC50 in the assay with H460^R231Q cells stood at 44.6 ± 3.87 µmol/L.

`CN(C[C@H]1O[C@@H](n2cnc3c(N)ncnc32)[C@H](O)[C@@H]1O)C1CCN(Cc2nc3cc(NC(=O)C(C)(C)C)ccc3[nH]2)CC1` [Compound 23]: the IC50 in the assay with H460^R231Q cells amounted to 34.8 ± 1.92 µmol/L.

Consider `COC(=O)CN(C[C@H]1O[C@@H](n2cnc3c(N)ncnc32)[C@H](O)[C@@H]1O)C1CCN(Cc2nc3cc(NC(=O)C(C)(C)C)ccc3[nH]2)CC1` [Compound 24], for which the IC50 in the assay on H460^R231Q cells was determined as 94 ± 7.07 µmol/L.

Take `CN(C)C(=O)CN(C[C@H]1O[C@@H](n2cnc3c(N)ncnc32)[C@H](O)[C@@H]1O)C1CCN(Cc2nc3cc(NC(=O)C(C)(C)C)ccc3[nH]2)CC1` [Compound 25]: in the assay with H460^R231Q cells, the IC50 came to 70 ± 2.44 µmol/L.

Regarding `CC(C)(C)C(=O)Nc1ccc2nc(CN3CCC(N(CC(=O)N4CCCC4)C[C@H]4O[C@@H](n5cnc6c(N)ncnc65)[C@H](O)[C@@H]4O)CC3)[nH]c2c1` [Compound 26], in the assay on H460^R231Q cells, the IC50 is 46.7 ± 2.69 µmol/L.

Take `CC1CCN(C(=O)CN(C[C@H]2O[C@@H](n3cnc4c(N)ncnc43)[C@H](O)[C@@H]2O)C2CCN(Cc3nc4ccc(NC(=O)C(C)(C)C)cc4[nH]3)CC2)CC1` [Compound 27]: the IC50 in the assay with H460^R231Q cells was found to be 46.7 ± 3.7 µmol/L.

Take `CC(C)(C)C(=O)Nc1ccc2nc(CN3CCC(N(CC(=O)N4CCC(O)CC4)C[C@H]4O[C@@H](n5cnc6c(N)ncnc65)[C@H](O)[C@@H]4O)CC3)[nH]c2c1` [Compound 28]: the IC50 in the assay with H460^R231Q cells stood at 22.5 ± 1.81 µmol/L.

Regarding `CCN1CCN(C(=O)CN(C[C@H]2O[C@@H](n3cnc4c(N)ncnc43)[C@H](O)[C@@H]2O)C2CCN(Cc3nc4ccc(NC(=O)C(C)(C)C)cc4[nH]3)CC2)CC1` [Compound 29], the IC50 in the assay with H460^R231Q cells came to 29.2 ± 1.63 µmol/L.

Consider `CC(C)(C)C(=O)Nc1ccc2nc(CN3CCC(N(CC(=O)N4CCOCC4)C[C@H]4O[C@@H](n5cnc6c(N)ncnc65)[C@H](O)[C@@H]4O)CC3)[nH]c2c1` [Compound 30], for which the IC50 with H460^R231Q cells worked out at 46.1 ± 3 µmol/L.

In the case of `CC(C)(C)C(=O)Nc1ccc2nc(CN3CCC(N(CC(=O)NCc4ccco4)C[C@H]4O[C@@H](n5cnc6c(N)ncnc65)[C@H](O)[C@@H]4O)CC3)[nH]c2c1` [Compound 31], the IC50 in the assay with H460^R231Q cells is > 100 µmol/L.

Consider `CC(C)(C)C(=O)Nc1ccc2[nH]c(CN3CCC(N(CCC(=O)NCC4CCCO4)C[C@H]4O[C@@H](n5cnc6c(N)ncnc65)[C@H](O)[C@@H]4O)CC3)nc2c1` (stereo partly shown) [Compound 32], for which, in the assay on H460^R231Q cells, the IC50 is 96.5 ± 5.45 µmol/L.

Consider `CC(C)NC(=O)CCN(C[C@H]1O[C@@H](n2cnc3c(N)ncnc32)[C@H](O)[C@@H]1O)C1CCN(Cc2nc3cc(NC(=O)C(C)(C)C)ccc3[nH]2)CC1` [Compound 33], for which the IC50 in the assay on H460^R231Q cells was 73 ± 5.07 µmol/L.

As to `CC(C)(C)C(=O)Nc1ccc2[nH]c(CN3CCC(N(CCC(=O)N4CCS(=O)(=O)CC4)C[C@H]4O[C@@H](n5cnc6c(N)ncnc65)[C@H](O)[C@@H]4O)CC3)nc2c1` [Compound 34], in the assay with H460^R231Q cells, the IC50 came out at 59.4 ± 4.38 µmol/L.

On to `CC(C)(C)C(=O)Nc1ccc2[nH]c(CN3CCC(N(CCC(=O)N4CCSCC4)C[C@H]4O[C@@H](n5cnc6c(N)ncnc65)[C@H](O)[C@@H]4O)CC3)nc2c1` [Compound 35], for which the IC50 in the assay on H460^R231Q cells amounted to 18.6 ± 0.94 µmol/L.

In the case of `CC1CCN(CCCN(C[C@H]2O[C@@H](n3cnc4c(N)ncnc43)[C@H](O)[C@@H]2O)C2CCN(Cc3nc4cc(NC(=O)C(C)(C)C)ccc4[nH]3)CC2)CC1` [Compound 38], the IC50 in the assay with H460^R231Q cells turned out to be 43.1 ± 1.88 µmol/L.

Turning to `CCN1CCN(CCCN(C[C@H]2O[C@@H](n3cnc4c(N)ncnc43)[C@H](O)[C@@H]2O)C2CCN(Cc3nc4cc(NC(=O)C(C)(C)C)ccc4[nH]3)CC2)CC1` [Compound 39], the IC50 in the assay with H460^R231Q cells was determined as 27.6 ± 1.31 µmol/L. The “fold decreased activity against H460^R231Q cells” value in the assay with H460^R231Q cells (versus 37) was 4 fold.

Consider `COC(=O)C1CCN(CCCN(C[C@H]2O[C@@H](n3cnc4c(N)ncnc43)[C@H](O)[C@@H]2O)C2CCN(Cc3nc4cc(NC(=O)C(C)(C)C)ccc4[nH]3)CC2)CC1` [Compound 40], for which the IC50 in the assay on H460^R231Q cells was 55.3 ± 5.49 µmol/L.

`COC1(OC)CCN(CCCN(C[C@H]2O[C@@H](n3cnc4c(N)ncnc43)[C@H](O)[C@@H]2O)C2CCN(Cc3nc4cc(NC(=O)C(C)(C)C)ccc4[nH]3)CC2)CC1` [Compound 41]: the IC50 in the assay on H460^R231Q cells turned out to be 32.5 ± 3.56 µmol/L.

For `CCN(CC)CCCN(C[C@H]1O[C@@H](n2cnc3c(N)ncnc32)[C@H](O)[C@@H]1O)C1CCN(Cc2nc3ccc(NC(=O)C(C)(C)C)cc3[nH]2)CC1` [Compound 42], the IC50 with H460^R231Q cells was determined as 73.3 ± 3.18 µmol/L.
